27 compounds from ChEMBL document CHEMBL1130180, “17-Imidazolyl, pyrazolyl, and isoxazolyl androstene derivatives. Novel steroidal inhibitors of human cytochrome C17,20-lyase (P450(17 alpha)” (J Med Chem, 1997) can be followed below.

The structures appear in SMILES notation.

Data set [1] has as its target T1, Steroid 17-alpha-hydroxylase/17,20 lyase (Homo sapiens, UniProt P05093).
T1 sequence (P05093 whole entry): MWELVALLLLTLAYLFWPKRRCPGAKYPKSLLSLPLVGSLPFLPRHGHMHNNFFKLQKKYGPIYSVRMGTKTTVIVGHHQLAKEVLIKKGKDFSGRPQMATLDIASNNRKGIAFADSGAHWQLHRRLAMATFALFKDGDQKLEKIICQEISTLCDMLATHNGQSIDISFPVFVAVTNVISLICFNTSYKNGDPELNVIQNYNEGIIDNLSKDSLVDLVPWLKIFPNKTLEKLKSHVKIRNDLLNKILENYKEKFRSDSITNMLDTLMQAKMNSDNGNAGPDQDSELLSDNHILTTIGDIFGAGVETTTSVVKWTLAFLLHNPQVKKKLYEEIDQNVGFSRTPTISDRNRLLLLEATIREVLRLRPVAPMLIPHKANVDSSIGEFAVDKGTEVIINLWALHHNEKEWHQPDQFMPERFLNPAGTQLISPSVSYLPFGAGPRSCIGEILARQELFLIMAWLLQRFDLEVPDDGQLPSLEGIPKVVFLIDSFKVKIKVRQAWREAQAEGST
Put plainly: Inhibition of human testicular microsomal Cytochrome P450 17A1. The gist of the method:
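Human testis microsomes (orchidectomy tissue from untreated prostate cancer patients, stored at -70 °C, diluted in 0.1 M phosphate buffer). Radiometric: 10 μM [21-3H]-17α-hydroxypregnenolone, NADPH-generating system, pH 7.4, 10 min preincubation, then ~90 µg protein for 60 min under O2 at 34 °C. [3H]acetic acid measured in aqueous phase after chloroform extraction and charcoal. IC50 from log-log regression; six concentrations.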

Data set [2] deals with T2, Steroid 17-alpha-hydroxylase/17,20 lyase (Rattus norvegicus, UniProt P11715).
T2 sequence (P11715 whole entry): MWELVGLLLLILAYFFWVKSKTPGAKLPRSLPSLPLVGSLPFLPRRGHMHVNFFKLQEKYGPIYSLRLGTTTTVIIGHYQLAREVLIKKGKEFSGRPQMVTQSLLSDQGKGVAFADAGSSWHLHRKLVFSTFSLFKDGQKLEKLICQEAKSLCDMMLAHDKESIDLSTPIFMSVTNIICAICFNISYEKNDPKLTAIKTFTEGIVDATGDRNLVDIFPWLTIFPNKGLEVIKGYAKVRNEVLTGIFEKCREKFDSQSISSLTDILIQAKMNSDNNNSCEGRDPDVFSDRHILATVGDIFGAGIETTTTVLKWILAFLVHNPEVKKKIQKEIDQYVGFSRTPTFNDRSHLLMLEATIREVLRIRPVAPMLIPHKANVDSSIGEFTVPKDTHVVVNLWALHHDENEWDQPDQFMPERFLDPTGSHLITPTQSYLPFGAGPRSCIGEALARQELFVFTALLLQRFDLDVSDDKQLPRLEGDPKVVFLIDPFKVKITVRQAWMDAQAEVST
The experiment in a line: Percent inhibition of rat testicular microsomal Cytochrome P450 17A1. More on the design: concentration or dose not given beside the values. The gist of the method: (§1)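 Single-concentration screen at 1500 nM using adult Sprague-Dawley rat testis microsomes. Incubation: 10 μM [21-3H]-17α-hydroxypregnenolone with NADPH-generating system, pH 7.4, 60 min, 34 °C, under O2. Percent inhibition was read from tritiated acetic acid in the aqueous phase after chloroform extraction of steroids.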

For data set [3], the target named is T2, Steroid 17-alpha-hydroxylase/17,20 lyase. Put plainly: Inhibition of rat testicular microsomal Cytochrome P450 17A1. The gist of the method: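 Adult Sprague-Dawley rat (200-250 g) testicular microsomes, about 90 µg protein. [21-3H]-17α-hydroxypregnenolone was used at 10 µM total. Cofactors were NADP 65 µM, glucose 6-phosphate 0.71 mM and G6PDH 0.13 IU in phosphate buffer pH 7.4. Compounds were preincubated 10 min, then reacted 60 min under O2 at 34 °C. Released [3H]acetic acid was counted after chloroform extraction and charcoal treatment.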

Data set [4] addresses T1, Steroid 17-alpha-hydroxylase/17,20 lyase. The experiment in a line: Percent inhibition of human testicular microsomal Cytochrome P450 17A1. More on the design: concentration or dose not given beside the values. The gist of the method: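 Human testis microsomes were incubated 60 min at 34 °C under O2 with 10 μM [21-3H]-17α-hydroxypregnenolone and NADPH-generating system (pH 7.4). Test compound was present at a single 150 or 400 nM. Inhibition was read from [3H]acetic acid released to the aqueous phase after chloroform extraction.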

The target in data set [5] is T2, Steroid 17-alpha-hydroxylase/17,20 lyase. The experiment in a line: Percent inhibition of rat testicular microsomal Cytochrome P450 17A1; No Inhibition. The gist of the method: as §1

In general, IC50 refers to the midpoint of a concentration-inhibition curve. Consider `CC(C1N=CC=N1)[C@H]1CCC2C3CCC4=CC(=O)CC[C@]4(C)C3CC[C@@]21C` (some centres not stated), for which the IC50 in data set [1] was above 30000 nM.
The Inhibition is the change of the read-out against control, counted positive when it falls. `C[C@]12CCC3C(CC=C4CC(O)CC[C@@]43C)C1CCC2c1ccon1` (some centres not stated) had an Inhibition in data set [2] of 54%. The compound also had an IC50 in data set [1] of 1110 nM.
For the compound `C[C@]12CCC(=O)C=C1CCC1C2CC[C@@]2(C)C1CC[C@@H]2C1N=CC=N1` (some centres not stated), the Inhibition in data set [2] amounted to 25%. This compound also had a Conc in data set [1] of 400 nM.
With `C[C@]12CCC(=O)C=C1CCC1C2CC[C@]2(C)C(c3ccn[nH]3)=CCC12` (some centres not stated), the IC50 was 76 nM in data set [3] and 59 nM in data set [1].
`C[C@]12CCC3C(CC=C4CC(O)CC[C@@]43C)C1CCC2c1ccno1` (some centres not stated): the Inhibition in data set [2] is on record as 93%; in data set [4] it was 21%. Besides, the Conc in data set [1] was 150 nM.
Regarding `C[C@]12CCC(=O)C=C1CCC1C2CC[C@@]2(C)C1CC[C@@H]2c1cnc[nH]1` (some centres not stated), the IC50 turned out to be 79 nM in data set [3] and 58 nM in data set [1].
Consider `C[C@]12CCC(O)CC1=CCC1C2CC[C@]2(C)C(c3ccnn3-c3ccccc3)=CCC12` (some centres not stated), for which the Inhibition is given as 11% in data set [4] and “Not Active” in data set [5]. The same compound showed a Conc in data set [1] of 150 nM.
Take `C[C@]12CCC3C(CC=C4CC(O)CC[C@@]43C)C1CCC2c1ccn[nH]1` (some centres not stated): the Inhibition in data set [2] is 92%; in data set [4], 20%. For the same compound, the Conc in data set [1] was determined as 150 nM.
With `C[C@]12CC[C@H](O)CC1=CC[C@@H]1[C@@H]2CC[C@]2(C)C(c3ccn[nH]3)=CC[C@@H]12`, the IC50 in data set [3] stood at 28 nM; in data set [1], 42 nM.
For `C[C@]12CC[C@H]3[C@@H](CC=C4C[C@@H](O)CC[C@@]43C)[C@@H]1CC[C@@H]2c1cnc[nH]1`, in that order: 91 nM and 66 nM.
`C[C@]12CC[C@H](O)CC1=CC[C@@H]1[C@@H]2CC[C@@]2(C)[C@H]1CC1O[C@]12c1cnc[nH]1` (some centres not stated): the IC50 in data set [1] was determined as 430 nM.
As for `C[C@]12CC[C@H](O)CC1=CC[C@@H]1[C@@H]2CC[C@]2(C)C(c3ccno3)=CC[C@@H]12`, the IC50 is 84 nM in data set [3] and 108 nM in data set [1].
On to `C[C@]12CC[C@H](O)CC1=CC[C@@H]1[C@@H]2CC[C@]2(C)C(c3ncc[nH]3)=CC[C@@H]12`, for which, in data set [2], the Inhibition is reported as 65%. This compound came in with a half-maximal inhibitory concentration (IC50) in data set [1] of 21 nM.
Take `CC(=O)O[C@H]1CC[C@@]2(C)C(=CC[C@H]3[C@@H]4CC[C@H](C5=CNC(C(C)=O)N5)[C@@]4(C)CC[C@@H]32)C1` (some centres not stated): the IC50 in data set [3] came out at 5460 nM; in data set [1] it was 100 nM.
The matching figures for `C[C@]12CC[C@H](O)CC1=CC[C@@H]1[C@@H]2CC[C@]2(C)C(c3c[nH]cn3)=CC[C@@H]12`: 49 nM and 24 nM.
With `CC(=O)O[C@H]1CC[C@@]2(C)C(=CC[C@H]3[C@@H]4CC[C@H](c5c[nH]cn5)[C@@]4(C)CC[C@@H]32)C1`, the Inhibition in data set [2] came to 55%. The compound further had an IC50 in data set [1] of 199 nM.
`Cc1ncc([C@H]2CC[C@H]3[C@@H]4CC=C5C[C@@H](O)CC[C@]5(C)[C@H]4CC[C@]23C)[nH]1` showed an IC50 in data set [3] of 4810 nM. In data set [4], the Inhibition turned out to be 26%.
In the case of `CC(=O)O[C@H]1CC[C@@]2(C)C(=CC[C@@H]3[C@@H]2CC[C@]2(C)C(c4cnc[nH]4)=CC[C@@H]32)C1`, in data set [2], the Inhibition was 92%.
`C[C@]12CCC(=O)C=C1CCC1C2CC[C@@]2(C)C1CC[C@]2(O)c1c[nH]cn1` (some centres not stated) gave an IC50 in data set [1] of 1200 nM.
Turning to `C[C@]12CCC(=O)C=C1CCC1C2CC[C@]2(C)C(c3cnc[nH]3)=CCC12` (some centres not stated), the IC50 in data set [3] was 14 nM; in data set [1] it was 50 nM.
`Cn1ccc(C2=CCC3C4CC=C5CC(O)CC[C@]5(C)C4CC[C@]23C)n1` (some centres not stated): the results for the Inhibition in data set [4] and in data set [5] were 25% and “Not Active”, respectively. For the same compound, the Conc in data set [1] turned out to be 150 nM.
In the case of `Cn1nccc1C1=CCC2C3CC=C4CC(O)CC[C@]4(C)C3CC[C@]12C` (some centres not stated), the values for the Inhibition in data set [4] and in data set [5] were 12% and “Not Active”, respectively. For the same compound, the Conc in data set [1] worked out at 150 nM.
The matching figures for `Cc1nc(C2CCC3C4CC=C5CC(O)CC[C@]5(C)C4CC[C@]23C)co1` (some centres not stated): 21%, “Not Active” and 400 nM.
`C[C@]12CCC3C(CC=C4CC(O)CC[C@@]43C)C1CCC2c1ncc[nH]1` (some centres not stated): the values for the Inhibition in data set [2] and in data set [4] were 19% and 24%, respectively. Besides, the Conc in data set [1] worked out at 400 nM.
Turning to `C[C@]12CCC(O)CC1=CCC1C2CC[C@@]2(C)C1CC[C@@H]2c1c[nH]c(-c2ccccc2)n1` (some centres not stated), the Inhibition was 21% in data set [4] and “Not Active” in data set [5]. In addition, in data set [1], the Conc stood at 400 nM.
Turning to `C[C@]12CCC(=O)C=C1CCC1C2CC[C@]2(C)C(c3ccno3)=CCC12` (some centres not stated), the IC50 is 32 nM in data set [3] and 39 nM in data set [1].
With `CC(=O)N1CCN(c2ccc(OC[C@H]3CO[C@](Cn4ccnc4)(c4ccc(Cl)cc4Cl)O3)cc2)CC1` [KETOCONAZOLE], the IC50 in data set [3] stood at 1070 nM.
